In ChEMBL document CHEMBL1126202, “Dual-action penems and carbapenems” (J Med Chem, 1992):
In brackets after ≈: the same amount, converted by molar mass.

How the values were obtained:
[1] = Stability in pH 7.4 phosphate buffer at 37 degree C; type: physicochemical
Procedure, shortened: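 Compounds were held in pH 7.4 phosphate buffer at 37 °C and monitored by reverse-phase HPLC on a PRP-1 column with UV detection at 275–286 nm. The mobile phase was 0.01 M tetradecyltrimethylammonium bromide in pH 8.2 phosphate/acetonitrile. Product-peak decline was followed to at least 50%, and half-life was taken from semilogarithmic plots.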

[2] = test system: Bacteroides thetaiotaomicron; test: (§1) In vitro antibacterial activity against Bacteroides thetaiotaomicron 62B; type: functional
Procedure, shortened: (§2)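 Anaerobic MICs were determined in microtiter plates in Schaedler's broth supplemented with coenzyme I and hemin. Incubation was under an oxygen-free hydrogen-carbon dioxide atmosphere.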

Bacteroides fragilis [3] = test: In vitro antibacterial activity against Bacteroides fragilis F117A; type: functional
Procedure, shortened: (§3)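 MIC by broth dilution in microtiter plates, run in an oxygen-free hydrogen–carbon dioxide atmosphere. Medium: Schaedler's broth with coenzyme I and hemin added.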

Clostridioides difficile [4] = test: In vitro antibacterial activity against Clostridium difficile 651; type: functional
Clostridium perfringens = test: In vitro antibacterial activity against Clostridium perfringens 13424; type: functional; procedure, shortened: as §3
Bacteroides fragilis [5] = test: In vitro antibacterial activity against bacteroides fragilis S2; type: functional
Procedure, shortened: (§4)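 Anaerobic MIC, run in microtiter plates in Schaedler's broth supplemented with coenzyme I and hemin. Incubated in an oxygen-free hydrogen–carbon dioxide atmosphere.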

Hathewaya histolytica = test: In vitro antibacterial activity against clostridium histolyticum 503-86; type: functional; procedure, shortened: as §4
Escherichia coli [6] = test: In vitro antibacterial activity against Escherichia coli 257; type: functional
Escherichia coli [7] = test: In vitro antibacterial activity against Escherichia coli TEM-1 (constitutive beta-lactamase producer); type: functional
Procedure, shortened: (§5)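 MIC was determined by agar dilution on Mueller-Hinton agar. Serial 2-fold aqueous dilutions were diluted 10-fold in agar to give final concentrations of 128 to 0.0156 μg/mL. Plates were inoculated by Steers replicator with overnight broth cultures diluted 100-fold.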

Enterobacter cloacae = test: In vitro antibacterial activity against enterobacter cloacae P99 (constitutive beta-lactamase producer); type: functional; procedure, shortened: as §5
Klebsiella pneumoniae [8] = test: In vitro antibacterial activity against klebsiella pneumoniae A; type: functional
Procedure, shortened: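 Agar-dilution MIC on Mueller-Hinton agar. Serial 2-fold dilutions were made in water, giving final agar concentrations of 128 to 0.0156 μg/mL. Inoculum was an overnight broth culture diluted 100-fold, applied with a multipoint replicator.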

Proteus mirabilis [9] = test: (§6) In vitro antibacterial activity against Proteus mirabilis 90; type: functional
Procedure, shortened: (§7)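 Proteus MICs were determined by agar dilution on Mueller-Hinton agar containing 3% agar. Serial 2-fold dilutions gave final concentrations of 128 to 0.0156 μg/mL. Plates were replicator-inoculated with 100-fold-diluted overnight broth cultures.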

Pseudomonas aeruginosa [10] = test: In vitro antibacterial activity against Pseudomonas aeruginosa 18SH (constitutive beta-lactamase producer); type: functional; procedure, shortened: as §5
Pseudomonas aeruginosa [11] = test: In vitro antibacterial activity against Pseudomonas aeruginosa 8780; type: functional; procedure, shortened: as §5
Proteus vulgaris = test: In vitro antibacterial activity against proteus vulgaris ATCC 6380 (constitutive beta-lactamase producer); type: functional; procedure, shortened: as §7
Staphylococcus aureus [12] = test: In vitro antibacterial activity against Staphylococcus aureus 67(methicillin resistant); type: functional
Procedure, shortened: (§8)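 MIC by agar dilution on Mueller-Hinton agar. Compounds were serially 2-fold diluted in water, final 128 to 0.0156 μg/mL in agar. Inoculum: overnight broth culture diluted 100-fold, applied with a Steers replicator.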

Staphylococcus aureus [13] = test: (§9) In vitro antibacterial activity against Staphylococcus aureus 753 (constitutive beta-lactamase producer); type: functional; procedure, shortened: as §8
Streptococcus pyogenes = test: In vitro antibacterial activity against Streptococcus pyogenes 4; type: functional
Procedure, shortened: (§10)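 Streptococcal MICs were determined by agar dilution on brain heart infusion agar supplemented with 20 units/mL bovine liver catalase. Final concentrations were 128 to 0.0156 μg/mL from 2-fold dilutions. Inocula were overnight broth cultures diluted 100-fold, applied by Steers replicator.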

Serratia marcescens [14] = test: In vitro antibacterial activity against serratia marcescens SM (constitutive beta-lactamase producer); type: functional; procedure, shortened: as §5
Staphylococcus aureus [15] = test: In vitro antibacterial activity against staphylococcus aureus smith; type: functional; procedure, shortened: as §5
Streptococcus pneumoniae [16] = test: In vitro antibacterial activity against streptococcus pneumoniae 6301; type: functional; procedure, shortened: as §10
Citrobacter freundii [17] = test: In vitro antibacterial activity against citrobacter freundii BS-16 (constitutive beta-lactamase producer); type: functional; procedure, shortened: as §5
Clostridioides difficile [18] = test: In vitro antibacterial activity against Clostridium difficile 701; type: functional
Bacteroides fragilis [19] = test: In vitro antibacterial activity against Bacteroides fragilis S2; type: functional; procedure, shortened: as §2
Citrobacter freundii [20] = test: In vitro antibacterial activity against Citrobacter freundii BS-16 (constitutive beta-lactamase producer); type: functional; procedure, shortened: as §5
Klebsiella pneumoniae [21] = test: In vitro antibacterial activity against Klebsiella pneumoniae A; type: functional; procedure, shortened: as §5
Staphylococcus aureus [22] = test: as §9; type: functional; procedure, shortened: as §5; remark: listed apart in the source
Serratia marcescens [23] = test: In vitro antibacterial activity against Serratia marcescens SM (constitutive beta-lactamase producer); type: functional; procedure, shortened: as §5
Streptococcus pneumoniae [24] = test: In vitro antibacterial activity against Streptococcus pneumoniae 6301; type: functional; procedure, shortened: as §10
[25] = test system: Bacteroides thetaiotaomicron; test: as §1
[26] = test system: Bacteroides thetaiotaomicron; test: microbe, parasite or virus in culture
Proteus mirabilis [27] = test: as §6; type: functional; remark: listed apart in the source
Procedure, shortened: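 MIC by agar dilution on Mueller-Hinton agar containing 3% agar. Compounds were serially 2-fold diluted in water, final 128 to 0.0156 μg/mL in agar. Inoculum: overnight broth culture diluted 100-fold, applied with a Steers replicator.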

Pseudomonas aeruginosa [28] = test: (§11) In vitro antibacterial activity against Ps. aeruginosa 18SH (constitutive beta-lactamase producer)
Pseudomonas aeruginosa [29] = test: microbe, parasite or virus in culture
Pseudomonas aeruginosa [30] = test: as §11; type: functional; procedure, shortened: as §5

Structure (SMILES)	MIC [2]	MIC (Bacteroides fragilis [3])	MIC (Clostridioides difficile [4])	MIC (Clostridium perfringens)	MIC (Bacteroides fragilis [5])	MIC (Hathewaya histolytica)	MIC (Escherichia coli [6])	MIC (Escherichia coli [7])	MIC (Enterobacter cloacae)	MIC (Klebsiella pneumoniae [8])	MIC (Proteus mirabilis [9])	MIC (Pseudomonas aeruginosa [11])	MIC (Proteus vulgaris)	MIC (Staphylococcus aureus [12])	MIC (Staphylococcus aureus [13])	MIC (Streptococcus pyogenes)	MIC (Serratia marcescens [14])	MIC (Staphylococcus aureus [15])	MIC (Streptococcus pneumoniae [16])	MIC (Citrobacter freundii [17])	further results
C[C@@H](O)[C@H]1C(=O)N2C(C(=O)[O-])=C(COC(=O)N3CCN(c4cc5c(cc4F)c(=O)c(C(=O)O)cn5C4CC4)CC3)[C@H](C)[C@H]12.[K+]	16 µg/mL	4 µg/mL	4 µg/mL	< 0.125 µg/mL	1 µg/mL	< 0.125 µg/mL	< 0.0156 µg/mL	0.0313 µg/mL	0.0313 µg/mL	0.0625 µg/mL	0.125 µg/mL	0.5 µg/mL	0.0313 µg/mL	0.5 µg/mL	0.5 µg/mL	0.0313 µg/mL	0.0625 µg/mL	0.125 µg/mL	0.0313 µg/mL	0.0625 µg/mL	half-life [1]: 300 min; MIC (Pseudomonas aeruginosa [10]): 0.5 µg/mL; MIC (Clostridioides difficile [18]): 1 µg/mL
O=C(O)c1cn(C2CC2)c2cc(N3CCNCC3)c(F)cc2c1=O [CIPROFLOXACIN]	–	–	–	–	–	–	–	0.0156 µg/mL (≈ 0.0471 µM)	–	–	0.0625 µg/mL (≈ 0.189 µM)	–	–	0.5 µg/mL (≈ 1.51 µM)	–	0.5 µg/mL (≈ 1.51 µM)	–	–	–	–	MIC (Bacteroides fragilis [19]): 4 µg/mL (≈ 12.1 µM); MIC (Citrobacter freundii [20]): 0.0313 µg/mL (≈ 0.0945 µM); MIC (Klebsiella pneumoniae [21]): 0.25 µg/mL (≈ 0.754 µM); MIC (Staphylococcus aureus [22]): 0.25 µg/mL (≈ 0.754 µM); MIC (Serratia marcescens [23]): 0.0313 µg/mL (≈ 0.0945 µM); MIC (Streptococcus pneumoniae [24]): 1 µg/mL (≈ 3.02 µM); MIC [25]: > 128 µg/mL; MIC [26]: 0.25 µg/mL (≈ 0.754 µM)
C[C@@H](O)[C@H]1C(=O)N2C(C(=O)O)=C(SCCNC=N)C[C@H]12.O	> 128 µg/mL	2 µg/mL	4 µg/mL	< 0.125 µg/mL	< 0.125 µg/mL	< 0.125 µg/mL	0.125 µg/mL	0.25 µg/mL	0.25 µg/mL	0.125 µg/mL	–	–	1 µg/mL	32 µg/mL	64 µg/mL	< 0.0156 µg/mL	0.25 µg/mL	< 0.0156 µg/mL	< 0.0156 µg/mL	2 µg/mL	MIC (Proteus mirabilis [27]): 2 µg/mL; MIC (Pseudomonas aeruginosa [28]): 1 µg/mL; MIC (Clostridioides difficile [18]): 4 µg/mL; MIC (Pseudomonas aeruginosa [29]): 2 µg/mL
C[C@@H](O)[C@H]1C(=O)N2C(C(=O)[O-])=C(CO)[C@H](C)[C@H]12.[K+]	–	–	–	–	–	–	0.5 µg/mL	0.5 µg/mL	0.5 µg/mL	0.5 µg/mL	1 µg/mL	32 µg/mL	0.5 µg/mL	32 µg/mL	32 µg/mL	0.0625 µg/mL	1 µg/mL	0.125 µg/mL	0.0625 µg/mL	0.5 µg/mL	MIC (Pseudomonas aeruginosa [30]): 16 µg/mL
